According to PMC10872613 (Journal of immunology (Baltimore, Md. : 1950), 2024):
Entries after “also recorded” stand apart in the source; their conditions may differ. Read-outs that look alike come from different tables or passages of the source. Blank lines part the entries; values can stand above or below the compound they belong to.

Assays:
[1] = target: thrombin (Homo sapiens, UniProt P00734); assay: Thrombin chromogenic ZGR assay; assay type: biochemical
In short: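 Serum-purified activated thrombin (2.7 nM) was assayed at 25 °C in 50 mM HEPES pH 7.4, 140 mM NaCl, 0.005% Tween-20, 5% DMSO with 0.59 mM DTNB. Initial ZGR hydrolysis rates were measured at four ZGR levels (~Km–9 x Km) × five inhibitor levels (0–~3.4 x Ki). Triplicate data were globally fit to a competitive inhibition model.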

[2] = test system: Cathepsin-G; assay: Cathepsin G chromogenic assay; assay type: biochemical, human; details: inhibitor 0 to 29.4 μM; data not shown
In short: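 Cathepsin G (9.5 nM) was assayed at 25 °C with inhibitor 0–29.4 μM and fixed 0.92 mM succinyl-Ala-Ala-Pro-Phe-p-nitroanilide (ε400 = 12.3 mM−1 cm−1). Buffer: 50 mM HEPES pH 7.4, 140 mM NaCl, 0.025% Tween-20, 20.7% DMSO. Microplate chromogenic read-out.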

[3] = test system: classical pathway (CP); assay: CP-specific ELISA; assay type: biochemical, human; details: for C4b deposition (CP activity): 100 μM compound, single-concentration screen, 2% human serum
In short: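 Wells coated with human IgM received 2% (v/v) complement-preserved human serum with a two-fold test compound series (100–3.1 μM) in HBS++ plus 0.1% gelatin, 1 h at 37 °C. After TBS-T washes, deposited C4b was detected with mouse anti-C4b mAb and HRP anti-mouse IgG. Signals were normalized to uninhibited and serum-free controls. Triplicates were fit to a four-parameter dose-response model.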

[4] = test system: CP activation by heparin-induced immune complexes; assay: CP activation by heparin-induced immune complexes in whole blood; assay type: cell-based, human; details: highest concentration examined (series 1,000 – 10 μM)
In short: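 Healthy-donor whole blood was anticoagulated with ACD (1.4 mL per 8.6 mL blood). It was preincubated 30 min at room temperature with buffer, test compound (1000–10 μM) or B. miyamotoi FbpA-C/FbpB-C control proteins (100 μg/mL). Anti-PF4/heparin antibody KKO (50 μg/mL), PF4 (25 μg/mL) and heparin (1 U/mL) were then added, 30 min at 37 °C. Plasma was quenched with 10 mM EDTA, and C5a was measured by sandwich ELISA.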

[5] = target: T1, C1s-2SP (Homo sapiens, UniProt P09871); assay: C1s-2SP chromogenic ZGR cleavage assay; assay type: biochemical; details: for C1s-2SP activity (initial velocity of ZGR cleavage): 100 μM compound, single-concentration screen, compared with mean of library; for loss of activity compared to A1: Ki against human C1s-2SP relative to A1
T1 sequence (P09871 357-423 limits assumed): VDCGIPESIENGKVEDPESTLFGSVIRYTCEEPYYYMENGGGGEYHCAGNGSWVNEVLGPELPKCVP
T1 sequence (P09871 438-688 limits assumed): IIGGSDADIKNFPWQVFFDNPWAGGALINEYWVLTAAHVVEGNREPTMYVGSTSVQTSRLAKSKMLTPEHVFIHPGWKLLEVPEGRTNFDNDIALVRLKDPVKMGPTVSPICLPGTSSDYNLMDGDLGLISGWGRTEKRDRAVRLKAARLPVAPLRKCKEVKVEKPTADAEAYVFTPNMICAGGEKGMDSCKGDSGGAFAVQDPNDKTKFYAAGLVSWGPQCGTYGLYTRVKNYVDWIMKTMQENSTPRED
In short: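 Recombinant human C1s-2SP was expressed in E. coli BL21(DE3), purified by denaturing IMAC, refolded in glutathione redox buffer and isolated by gel filtration. The enzyme (2.4 nM) was run at 25 °C in 50 mM HEPES pH 7.4, 140 mM NaCl, 0.005% Tween-20, 5% DMSO, 0.44 mM DTNB. ZGR initial velocities were read on a 4×5 grid (~0.2–1.2 x Km; inhibitor 0–~2.6 x Ki), n = 3, with a global competitive fit.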

[6] = test system: Neutrophil Elastase; assay: Neutrophil elastase chromogenic assay; assay type: biochemical, human; details: inhibitor 0 to 29.4 μM
In short: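 Neutrophil elastase purified from human sputum (6.9 nM) was run at 25 °C with inhibitor 0–29.4 μM and fixed 52 μM methoxysuccinyl-Ala-Ala-Pro-Val-p-nitroanilide (ε400 = 12.3 mM−1 cm−1). Buffer: 50 mM HEPES pH 7.4, 140 mM NaCl, 0.05% Tween-20. Microplate chromogenic read-out.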

[7] = test system: Factor Xa; assay: Factor Xa chromogenic ZGR assay; assay type: biochemical; details: inhibitor 0 to 226 μM
In short: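 Buffer: 50 mM HEPES pH 7.4, 140 mM NaCl, 0.025% Tween-20, 5% DMSO, with 0.59 mM DTNB indicator. Thiol release was read chromogenically in microplates.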

[8] = test system: lectin pathway (LP); assay: LP ELISA; assay type: biochemical, human; details: 100 μM A1, C1q-depleted serum, mannan-coated plates
[9] = Aqueous solubility; assay type: physicochemical; details: water
[10] = target: T2, C1r purified from human serum (Homo sapiens, UniProt P00736); assay: C1r chromogenic ZGR assay; assay type: biochemical
T2 sequence (P00736 18-463 limits assumed): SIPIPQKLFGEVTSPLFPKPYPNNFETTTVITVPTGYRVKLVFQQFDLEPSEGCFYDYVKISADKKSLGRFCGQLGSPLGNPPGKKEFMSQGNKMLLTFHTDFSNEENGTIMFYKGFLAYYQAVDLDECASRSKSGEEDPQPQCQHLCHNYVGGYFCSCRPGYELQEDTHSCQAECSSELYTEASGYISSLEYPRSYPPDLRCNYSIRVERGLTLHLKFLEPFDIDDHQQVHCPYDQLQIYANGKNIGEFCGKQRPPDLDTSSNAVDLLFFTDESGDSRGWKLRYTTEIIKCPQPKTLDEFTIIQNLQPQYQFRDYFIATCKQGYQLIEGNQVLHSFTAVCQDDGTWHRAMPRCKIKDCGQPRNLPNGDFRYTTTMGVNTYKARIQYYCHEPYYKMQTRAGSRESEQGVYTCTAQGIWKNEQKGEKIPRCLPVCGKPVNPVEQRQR
T2 sequence (P00736 464-705 limits assumed): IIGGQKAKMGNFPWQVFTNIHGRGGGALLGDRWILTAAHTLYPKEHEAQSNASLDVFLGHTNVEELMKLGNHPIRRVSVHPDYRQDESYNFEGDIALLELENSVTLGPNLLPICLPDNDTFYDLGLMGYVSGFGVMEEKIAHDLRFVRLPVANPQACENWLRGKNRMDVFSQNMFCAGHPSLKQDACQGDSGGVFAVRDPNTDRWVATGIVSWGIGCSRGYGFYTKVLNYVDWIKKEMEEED
In short: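 Human serum-derived C1r (10 nM) at 25 °C in 50 mM HEPES pH 7.4, 140 mM NaCl, 0.005% Tween-20, 10% DMSO, with 0.44 mM DTNB as indicator. Initial velocities of Z-Gly-Arg-thiobenzyl ester (ZGR) hydrolysis were read at four ZGR levels (~0.1–0.7 x Km) × five inhibitor levels (0–~0.8 x Ki) in microplates. Data (n = 3) were globally fit to a competitive inhibition model.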

[11] = target: T3, C1s (Homo sapiens, UniProt P09871); assay: Cleavage of C2 by C1s; assay type: biochemical
T3 sequence (P09871 16-437 limits assumed): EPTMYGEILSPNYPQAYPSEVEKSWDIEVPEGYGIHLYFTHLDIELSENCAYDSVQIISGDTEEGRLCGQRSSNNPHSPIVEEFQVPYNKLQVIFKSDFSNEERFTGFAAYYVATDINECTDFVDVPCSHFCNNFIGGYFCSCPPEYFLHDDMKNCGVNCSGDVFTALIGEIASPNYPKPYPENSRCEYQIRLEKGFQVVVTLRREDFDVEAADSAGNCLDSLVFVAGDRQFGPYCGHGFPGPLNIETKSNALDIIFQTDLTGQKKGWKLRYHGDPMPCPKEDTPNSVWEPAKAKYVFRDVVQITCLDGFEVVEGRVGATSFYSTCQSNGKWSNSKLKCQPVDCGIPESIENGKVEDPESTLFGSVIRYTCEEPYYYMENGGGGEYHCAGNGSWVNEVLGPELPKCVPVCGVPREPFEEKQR
T3 sequence (P09871 438-688 limits assumed): T1 sequence (P09871 438-688 limits assumed)
In short: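 Serum-derived activated C1s (6.25 nM) was mixed with a two-fold test compound series (100–1.56 μM) in HBS++ and C2 was added (0.5 mg/mL stock), 1 h at 37 °C. Products were separated by SDS-PAGE with Coomassie staining. C2b band density was corrected for total C2 and normalized to a C1s + C2 control. Triplicates were fit to a four-parameter dose-response model.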

[12] = target: T4, mouse C1s-2SP (Mus musculus, UniProt Q8CG14); assay: Mouse C1s-2SP chromogenic ZGR assay; assay type: biochemical
T4 sequence (Q8CG14 357-423 limits assumed): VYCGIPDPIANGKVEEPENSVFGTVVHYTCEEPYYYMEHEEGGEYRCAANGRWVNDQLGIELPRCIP
T4 sequence (Q8CG14 438-688 limits assumed): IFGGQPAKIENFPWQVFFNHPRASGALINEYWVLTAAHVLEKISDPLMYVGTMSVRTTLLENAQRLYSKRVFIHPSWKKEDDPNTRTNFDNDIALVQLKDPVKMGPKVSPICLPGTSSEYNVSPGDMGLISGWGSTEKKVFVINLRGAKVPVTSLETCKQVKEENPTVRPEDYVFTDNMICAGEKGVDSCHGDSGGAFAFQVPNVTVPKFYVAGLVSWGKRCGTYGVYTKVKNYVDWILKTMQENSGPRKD
In short: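 Recombinant mouse C1s-2SP (2.5 nM) was tested at 25 °C in 50 mM HEPES pH 7.4, 140 mM NaCl, 0.005% Tween-20, 5% DMSO, 0.44 mM DTNB. ZGR initial velocities were measured at four substrate levels (~2.3–9.4 x Km) and five inhibitor levels (0–~8.4 x Ki). Triplicate data were globally fit to a competitive inhibition model.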

[13] = target: T5, C1s purified from human serum (Homo sapiens, UniProt P09871); assay: Native C1s chromogenic ZGR assay; assay type: biochemical
T5 sequence (P09871 16-437 limits assumed): T3 sequence (P09871 16-437 limits assumed)
T5 sequence (P09871 438-688 limits assumed): T1 sequence (P09871 438-688 limits assumed)

[14] = test system: bovine pancreatic trypsin; details: concentrations up to 200 μM; cited from earlier work
[15] = recombinant human C1s-2SP, competitive inhibition model

Compound: N=C(N)c1ccc(N2CCN(c3ccccc3)CC2)nc1 [A1, 6-(4-phenylpiperazin-1-yl)pyridine-3-carboximidamide]
Ki [1]: 51.2 µM
inhibition of Cathepsin-G [2]: did not inhibit
C4b deposition (CP activity) [3]: reduced C4b deposition to less than two standard deviations below the mean; also recorded: essentially complete inhibition of C4b deposition
IC50 ([3]; CP ELISA, C4b deposition, A1 100 – 3.1 μM): 22 µM
inhibition of C5a generation [4]: ~ 75%
Ki [5]: 8.5 µM
inhibition of Neutrophil Elastase [6]: did not inhibit
inhibition of Factor Xa [7]: did not inhibit
activity against the LP [8]: relatively weak activity against the LP compared to the CP
solubility [9]: ≥ 10 mM
Ki [10]: 842 µM
selectivity C1s over C1r ([10]; ratio of Ki values): ~ 145 fold
IC50 [11]: ~85 µM
Ki [12]: 24.6 µM
Ki [13]: 5.8 µM

Compound: I.NC(N)=NCc1ccc(CN2CCc3ccccc32)cc1 [D4]
C1s-2SP activity (initial velocity of ZGR cleavage) [5]: failed to inhibit C1s enzyme activity

Compound: COc1cccc(Oc2ccc(CN=C(N)Nc3ccccc3)cn2)c1.I [H1]
C1s-2SP activity (initial velocity of ZGR cleavage) [5]: failed to inhibit C1s enzyme activity

Compound: COc1ccc(CCNC(N)=NCc2ccc(OCCC(C)C)c(OC)c2)cc1.I [D10]
C1s-2SP activity (initial velocity of ZGR cleavage) [5]: failed to inhibit C1s enzyme activity

Compound: Cl.Cl.NC(N)=NCCCN(Cc1ccc(-c2ccccc2)cc1)S(=O)(=O)CCCN=C(N)N [F2]
C1s-2SP activity (initial velocity of ZGR cleavage) [5]: failed to inhibit C1s enzyme activity

Compound: O=C(CSc1ncnc2sc(-c3ccccc3)cc12)NC(Cc1c[nH]c2ccccc12)C(=O)O (stereo not drawn) [H9]
C1s-2SP activity (initial velocity of ZGR cleavage) [5]: failed to inhibit C1s enzyme activity

Compound: N=C(N)Nc1ccc(C(=O)O)cc1 [4-guanidinobenzoic acid]
inhibition of trypsin [14]: failed to inhibit trypsin

Compound: O=C(COC(=O)Cn1cnc2scc(-c3cccs3)c2c1=O)Nc1ccc(O)cc1 [B5]
C4b deposition (CP activity) [3]: reduced C4b deposition to less than two standard deviations below the mean

Compound: N=C(N)c1cccnc1 [pyridine-3-carboximidamide, reference compound]
inhibition of C1s ([13]; concentrations approaching ~375 μM, data not shown): failed to detect such inhibition

Next, values leading:

Ki [5, 15]: 19.5 µM
Compound: N=C(N)c1ccc(N2CCN(c3cccc(F)c3)CC2)nc1 [meta-fluorine A1 analog]

loss of activity compared to A1 [5]: > 10 fold
Compound: N=C(N)c1ccc(N2CCN(c3ccc(F)cc3)CC2)nc1 [para-fluorine A1 analog]

loss of activity compared to A1 [5]: > 10 fold
Compound: N=C(N)c1ccc(N2CCN(c3ccc(Cl)cc3)CC2)nc1 [para-chlorine A1 analog]

Ki [5, 15]: 22.6 µM
Compound: Cc1cccc(N2CCN(c3ccc(C(=N)N)cn3)CC2)c1 [meta-methyl A1 analog]
